“Also recorded” adds a separate entry of the source. Read-outs that look alike come from different tables or passages of the source.
Legend:
α1β1γ2S receptors = α1β1γ2S receptors (Rattus norvegicus, UniProt P15431+P62813); assay: IGABA enhancement; assay type: cell-based; conditions: for Emax: read-out: maximal IGABA enhancement (Emax); for Hill-coefficient (nH): α1β1γ2S, GABA EC3-7, Xenopus oocytes
Method in brief: (§1)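 Rat α1, β1/β2/β3 and γ2S cRNAs (100–2000 ng/μl/subunit, about 10–50 nl) were injected into collagenase-treated stage V–VI Xenopus oocytes held at 18°C in ND96. The α:β:γ ratio was 1:1:10 for β2 and β3 and 3:1:10 for β1. Recordings used two-electrode voltage clamp at −70 mV in a HEPES bath at pH 7.4. Compound (≤500 µM, DMSO matched) was applied with per-oocyte GABA EC3–7 by fast perfusion. Oocytes above 5 µA were excluded. Enhancement = I(GABA+Comp)/IGABA − 1, Hill-fitted for EC50, Emax and nH; ≥3 oocytes, ≥2 batches.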

α1β2γ2S receptors = α1β2γ2S receptors (Rattus norvegicus, UniProt P62813+P63138); assay: IGABA enhancement; assay type: cell-based; conditions: for Hill-coefficient (nH): α1β2γ2S, GABA EC3-7, Xenopus oocytes; for Emax: read-out: maximal IGABA enhancement (Emax)
Chain of α1β2γ2S receptors (P63138 25-474 limits assumed): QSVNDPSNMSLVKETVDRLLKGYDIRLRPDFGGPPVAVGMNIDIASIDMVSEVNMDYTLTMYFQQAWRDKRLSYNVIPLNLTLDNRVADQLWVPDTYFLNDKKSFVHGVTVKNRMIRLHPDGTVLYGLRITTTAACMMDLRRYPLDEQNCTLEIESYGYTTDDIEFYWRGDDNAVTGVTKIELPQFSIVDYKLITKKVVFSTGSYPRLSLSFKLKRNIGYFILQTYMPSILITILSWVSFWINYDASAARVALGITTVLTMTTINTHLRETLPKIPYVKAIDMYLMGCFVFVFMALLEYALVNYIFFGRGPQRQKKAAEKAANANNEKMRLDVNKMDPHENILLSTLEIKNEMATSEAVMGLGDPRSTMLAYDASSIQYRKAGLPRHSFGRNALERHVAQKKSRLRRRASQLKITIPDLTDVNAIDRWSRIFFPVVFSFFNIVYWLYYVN
Chain of α1β2γ2S receptors (P62813 28-455): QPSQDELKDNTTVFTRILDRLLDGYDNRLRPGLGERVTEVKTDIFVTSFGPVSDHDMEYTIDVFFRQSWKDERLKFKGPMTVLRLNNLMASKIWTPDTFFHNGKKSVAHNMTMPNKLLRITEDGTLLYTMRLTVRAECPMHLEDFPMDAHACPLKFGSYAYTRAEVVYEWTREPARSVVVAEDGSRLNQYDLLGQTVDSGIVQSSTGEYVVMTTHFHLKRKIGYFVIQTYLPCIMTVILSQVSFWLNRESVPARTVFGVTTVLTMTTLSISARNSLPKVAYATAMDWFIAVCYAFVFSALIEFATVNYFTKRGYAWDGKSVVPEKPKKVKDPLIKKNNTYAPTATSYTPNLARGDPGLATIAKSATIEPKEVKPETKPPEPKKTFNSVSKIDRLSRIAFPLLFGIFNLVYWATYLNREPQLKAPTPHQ
Chain of α1β2γ2S receptors (P18508 39-466 partner): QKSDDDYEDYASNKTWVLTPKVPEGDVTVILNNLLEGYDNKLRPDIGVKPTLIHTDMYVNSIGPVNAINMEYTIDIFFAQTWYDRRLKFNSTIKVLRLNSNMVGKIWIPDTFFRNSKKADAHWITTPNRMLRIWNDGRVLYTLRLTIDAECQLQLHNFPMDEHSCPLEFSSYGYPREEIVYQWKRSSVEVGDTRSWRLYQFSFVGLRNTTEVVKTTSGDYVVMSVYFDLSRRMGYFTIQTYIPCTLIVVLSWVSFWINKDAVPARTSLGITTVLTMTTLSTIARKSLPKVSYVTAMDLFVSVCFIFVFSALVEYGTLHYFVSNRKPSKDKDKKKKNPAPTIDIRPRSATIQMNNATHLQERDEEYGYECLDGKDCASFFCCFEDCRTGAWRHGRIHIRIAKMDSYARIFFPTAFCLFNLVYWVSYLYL
Method in brief: as §1

α1β3γ2S receptors [1] = target: T1, α1β3γ2S receptors (Rattus norvegicus, UniProt P62813+P63079); assay: IGABA enhancement; assay type: cell-based; conditions: for Emax: read-out: maximal IGABA enhancement (Emax); for Hill-coefficient (nH): GABA EC3-7, Xenopus oocytes
T1 sequence (P63079 26-473): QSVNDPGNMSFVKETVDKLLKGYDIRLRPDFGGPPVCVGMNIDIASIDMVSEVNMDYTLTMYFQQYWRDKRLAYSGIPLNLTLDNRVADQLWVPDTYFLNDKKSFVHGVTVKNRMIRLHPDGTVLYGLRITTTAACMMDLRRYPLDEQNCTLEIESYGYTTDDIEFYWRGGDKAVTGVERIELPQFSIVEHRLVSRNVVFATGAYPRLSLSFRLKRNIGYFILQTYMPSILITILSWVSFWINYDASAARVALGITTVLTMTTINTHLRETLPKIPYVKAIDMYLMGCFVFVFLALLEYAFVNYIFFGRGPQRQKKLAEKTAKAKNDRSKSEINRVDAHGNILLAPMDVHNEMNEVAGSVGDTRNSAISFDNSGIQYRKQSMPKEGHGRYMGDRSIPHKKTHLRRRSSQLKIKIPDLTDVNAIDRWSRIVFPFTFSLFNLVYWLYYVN
T1 sequence (P62813 28-455): as the sequence (P62813 28-455) above
T1 sequence (P18508 39-466 partner): as the sequence (P18508 39-466 partner) above
Method in brief: as §1

[2] = test system: pentylenetetrazole (PTZ)-induced seizure threshold; assay: PTZ-induced seizure threshold; assay type: in vivo, male C57BL/6N mice; conditions: for PTZ-induced seizure threshold: 30 min before test, saline control 40.4 ± 1.4
Method in brief: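 Male C57BL/6N mice aged 3–6 months received compound i.p. 30 min before testing. Vehicle was 0.9% NaCl with 10% DMSO and 3% Tween 80. PTZ (10 mg/ml in saline, pH 7.4) was infused into the tail vein at 100 µl/min in freely moving animals until seizure onset. Threshold was the infused PTZ dose per body weight (mg/kg). ≥3 mice per point; one-way ANOVA with Bonferroni.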

locomotor activity = assay: Open-field test; assay type: in vivo, male C57BL/6N mice; conditions: for total distance covered in the open field test: 30 min before test, 10 min test, control 38.3 ± 1.5 m
α1β3γ2S receptors [3] = target: T1, α1β3γ2S receptors; conditions: GABA EC3-7, Xenopus oocytes, ref Luger et al. (2015); cited from earlier work
[4] = test system: pentylenetetrazole (PTZ)-induced seizure threshold; conditions: 3 mg/kg i.p., 30 min before test; ref Hintersteiner et al. (2014); cited from earlier work
GABAA channels = conditions: ref Khom et al., 2007; cited from earlier work

Chain of α1β1γ2S receptors (P15431 26-474): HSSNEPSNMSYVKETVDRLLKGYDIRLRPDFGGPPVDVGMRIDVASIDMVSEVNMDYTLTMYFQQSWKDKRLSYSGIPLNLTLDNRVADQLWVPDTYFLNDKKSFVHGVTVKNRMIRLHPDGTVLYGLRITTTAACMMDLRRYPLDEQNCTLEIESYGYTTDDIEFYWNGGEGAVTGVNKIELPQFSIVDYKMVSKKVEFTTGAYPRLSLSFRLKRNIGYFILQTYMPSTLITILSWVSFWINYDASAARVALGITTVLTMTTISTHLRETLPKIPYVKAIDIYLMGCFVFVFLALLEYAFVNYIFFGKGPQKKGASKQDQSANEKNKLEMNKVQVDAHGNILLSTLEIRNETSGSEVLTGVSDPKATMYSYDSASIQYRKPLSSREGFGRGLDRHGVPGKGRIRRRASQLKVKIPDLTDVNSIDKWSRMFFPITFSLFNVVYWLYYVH
Chain of α1β1γ2S receptors (P62813 28-455): as the sequence (P62813 28-455) above
Chain of α1β1γ2S receptors (P18508 39-466 partner): as the sequence (P18508 39-466 partner) above

Row | SMILES | EC50 (α1β1γ2S receptors) [µM] | Emax (α1β1γ2S receptors) [%] | Hill-coefficient (nH) (α1β1γ2S receptors) | EC50 (α1β2γ2S receptors) [µM] | Hill-coefficient (nH) (α1β2γ2S receptors) | EC50 (α1β3γ2S receptors [1]) [µM] | Emax (α1β3γ2S receptors [1]) [%] | Hill-coefficient (nH) (α1β3γ2S receptors [1]; α1β3γ2S) | total distance covered in the open field test (locomotor activity; 30 mg/kg i.p.) [m] | Emax (α1β2γ2S receptors) [%] | effect on locomotor activity vs control (locomotor activity; low doses (≤10 mg/kg) i.p.) | PTZ-induced seizure threshold ([2]; 10 mg/kg i.p.) [mg/kg PTZ] | PTZ-induced seizure threshold ([2]; 30 mg/kg i.p.) [mg/kg PTZ] | effect on locomotor activity vs control (locomotor activity; any tested dose i.p.) | other results
1 | CC1=C2[C@H](/C=C(\C)C(=O)O)CC[C@@H](C)[C@H]2CC1 [VA, Valerenic acid, reference compound] | 74.4 ± 19.3 | 111 ± 16 | 1.6 ± 0.5 | 23.1 ± 4.2 | 1.4 ± 0.2 | – | – | – | 37.6 ± 2.5 | 721 ± 68 | – | 49.0 ± 1.8 | 43.4 ± 1.8 | did not differ significantly | effect on PTZ-induced seizure threshold ([2]; doses <3 mg/kg body weight i.p.): did not alter seizure threshold; total distance covered in the open field test (locomotor activity; 1 mg/kg i.p.): 34.9 ± 1.3 m; total distance covered in the open field test (locomotor activity; 3 mg/kg i.p.): 38.7 ± 2.1 m; total distance covered in the open field test (locomotor activity; 10 mg/kg i.p.): 38.0 ± 1.4 m; Hill-coefficient (nH) (α1β3γ2S receptors [3]): 1.5 ± 0.3; PTZ-induced seizure threshold [4]: 47.7 ± 1.4 mg/kg PTZ; concentration directly activating GABAA channels in the absence of GABA (GABAA channels): ≥ 30 µM
2 | CCN(CC)C(=O)/C(C)=C/[C@@H]1CC[C@@H](C)[C@H]2CCC(C)=C12 [VA-DEA, (E)-3-((4S,7R,7aR)-3,7-dimethyl-2,4,5,6,7,7a-hexahydro-1H-inden-4-yl)-N,N-diethyl-2-methylacrylamide] | 97.2 ± 33.8 | 318 ± 84 | 1.8 ± 0.3 | 54.4 ± 11.1 | 1.6 ± 0.3 | 80.8 ± 31.3 | 374 ± 102 | 1.9 ± 0.5 | – | 573 ± 33 | – | – | 48.7±1.7 | did not reveal any significantly different behavior | –
3 | CC1=C2[C@H](/C=C(\C)C#N)CC[C@@H](C)[C@H]2CC1 [VA-CN, (E)-3-((4S,7R,7aR)-3,7-dimethyl-2,4,5,6,7,7a-hexahydro-1H-inden-4-yl)-2-methylacrylonitrile] | 73 ± 38.7 | 55 ± 14 | 1.7 ± 0.7 | 56.5 ± 13.3 | 2.5 ± 0.7 | 42.4 ± 15.8 | 522 ± 114 | 2.1 ± 0.8 | 31.5±1.5 | 765 ± 117 | did not affect locomotor activity | 51.1 ± 0.6 | – | – | –

These reach a lower EC50 (α1β1γ2S receptors). Values come first.

Row | EC50 (α1β1γ2S receptors) [µM] | Emax (α1β1γ2S receptors) [%] | Hill-coefficient (nH) (α1β1γ2S receptors) | EC50 (α1β2γ2S receptors) [µM] | Hill-coefficient (nH) (α1β2γ2S receptors) | EC50 (α1β3γ2S receptors [1]) [µM] | Emax (α1β3γ2S receptors [1]) [%] | Hill-coefficient (nH) (α1β3γ2S receptors [1]; α1β3γ2S) | total distance covered in the open field test (locomotor activity; 30 mg/kg i.p.) [m] | Emax (α1β2γ2S receptors) [%] | effect on locomotor activity vs control (locomotor activity; low doses (≤10 mg/kg) i.p.) | SMILES | PTZ-induced seizure threshold ([2]; 10 mg/kg i.p.) [mg/kg PTZ] | PTZ-induced seizure threshold ([2]; 30 mg/kg i.p.) [mg/kg PTZ] | effect on locomotor activity vs control (locomotor activity; any tested dose i.p.) | other results
4 | 66.6 ± 34.6 | 218 ± 78 | 1.8 ± 0.6 | 14 ± 2.2 | 1.4 ± 0.2 | 7.5 ± 1.8 | 972 ± 69 | 1.5 ± 0.2 | 23.5±2.2 | – | – | CC1=C2[C@H](/C=C(\C)C(N)=O)CC[C@@H](C)[C@H]2CC1 [VA-A, (E)-3-((4S,7R,7aR)-3,7-dimethyl-2,4,5,6,7,7a-hexahydro-1H-inden-4-yl)-2-methylacrylamide] | 55.4 ± 0.7 | 50.6 ± 2.2 | – | PTZ-induced seizure threshold ([2]; 3 mg/kg i.p.): 57.9 ± 1.9 mg/kg PTZ; total distance covered in the open field test (locomotor activity; 10 mg/kg i.p.): 29.9 ± 2.6 m; effect on locomotor activity vs control (locomotor activity; doses of 1 and 3 mg/kg i.p.): did also not affect the total distance covered; effect on locomotor activity vs control (locomotor activity; doses ≥10 mg/kg i.p., 10 mg/kg): reduced locomotion; also recorded: reduced locomotor activity
5 | 52.5 ± 20.1 | 305 ± 67 | 1.7 ± 0.5 | 63.9 ± 23.7 | 1.3 ± 0.2 | 48 ± 16 | 415 ± 61 | 1.4 ± 0.2 | – | 594 ± 36 | – | CC1=C2[C@H](/C=C(\C)C(=O)N(C)C)CC[C@@H](C)[C@H]2CC1 [VA-DMA, (E)-3-((4S,7R,7aR)-3,7-dimethyl-2,4,5,6,7,7a-hexahydro-1H-inden-4-yl)-N,N,2-trimethylacrylamide] | – | – | did not reveal any significantly different behavior | effect on PTZ-induced seizure threshold vs diluent-treated controls ([2]; any tested dose i.p.): did not significantly differ
6 | 58.1 ± 16.5 | 387 ± 56 | 1.6 ± 0.3 | 9.1 ± 1.4 | 1.5 ± 0.1 | 12.7 ± 0.9 | – | 1.5 ± 0.1 | 29.7 ± 2.0 | 917 ± 36 | did not affect locomotor activity | CNC(=O)/C(C)=C/[C@@H]1CC[C@@H](C)[C@H]2CCC(C)=C12 [VA-MA, (E)-3-((4S,7R,7aR)-3,7-dimethyl-2,4,5,6,7,7a-hexahydro-1H-inden-4-yl)-N,2-dimethylacrylamide] | 50.4±1.4 | 63.6 ± 2.5 | – | effect on locomotor activity vs control (locomotor activity; doses ≥10 mg/kg i.p.): reduced locomotion
7 | 51.4 ± 19.8 | 458 ± 124 | 1.6 ± 0.3 | 11 ± 3.6 | 1.6 ± 0.3 | 27.2 ± 6.7 | 677 ± 64 | 1.3 ± 0.2 | – | 554 ± 49 | – | CCNC(=O)/C(C)=C/[C@@H]1CC[C@@H](C)[C@H]2CCC(C)=C12 [VA-EA, (E)-3-((4S,7R,7aR)-3,7-dimethyl-2,4,5,6,7,7a-hexahydro-1H-inden-4-yl)-N-ethyl-2-methylacrylamide] | – | 55.6 ± 0.4 | did not reveal any significantly different behavior | –
8 | 23.5 ± 10.9 | 176 ± 43 | 1.8 ± 0.6 | 34.1 ± 6.3 | 1.0 ± 0.1 | 6 ± 1 | 668 ± 57 | 1.1 ± 0.1 | 19.2 ± 2.1 | – | did not affect locomotor activity | CC1=C2[C@H](/C=C(\C)c3nnn[nH]3)CC[C@@H](C)[C@H]2CC1 [VA-TET, 5-((E)-1-((4S,7R,7aR)-3,7-dimethyl-2,4,5,6,7,7a-hexahydro-1H-inden-4-yl)prop-1-en-2-yl)-1H-tetrazole] | – | – | – | increase in potency on β3-containing receptors compared with VA (α1β3γ2S receptors [1]; EC50 ratio VA / VA-TET, α1β3γ2S): approximately threefold; PTZ-induced seizure threshold ([2]; 0.3 mg/kg i.p.): 47.3 ± 0.5 mg/kg PTZ; effect on PTZ-induced seizure threshold ([2]; doses ≥1 mg/kg i.p.): lost its anticonvulsive properties; effect on locomotor activity vs control (locomotor activity; doses ≥10 mg/kg i.p.): reduced locomotion

Source: publication PMC4885513 (The Journal of Pharmacology and Experimental Therapeutics, 2016)
